Tests used:
dengue virus type 2 = assay: Antiviral activity against dengue virus 2 infected in human HuH7 cells after 72 hrs by Western blot and ECL detection based assay; type: functional, organism-based; details: Huh-7, 72 h
Outline: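 Huh-7 cells (ATCC) in DMEM with 10% FBS, 1% nonessential amino acids and 1% antibiotic-antimycotic, 37 °C, 5% CO2. Seeded at 5 × 10^4 cells/mL/well for 12–16 h, then infected with DENV-2 strain 16681 at MOI 0.2 for 2 h at 37 °C. Washed with PBS and refed with compound in DMEM–10% FBS. At 72 h p.i., NS2B Western blot with GAPDH loading control and ECL detection. Ribavirin as reference.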

[1] = Cytotoxicity against human HuH7 cells after 72 hrs by MTS assay; type: cell-based, Huh-7
[2] = Selectivity index, ratio of CC50 against human HuH7 cells to EC50 against dengue virus 2; type: toxicity, cell-based, Huh-7; details: read-out: Ratio CC50/EC50

Row | SMILES | EC50 (dengue virus type 2) [µM] | CC50 at 72 h [1] [µM] | selectivity ratio [2]
1 | CC[C@H](C)C(=O)O[C@@H]1[C@@H]2C(=O)[C@](C)(C3CC[C@]4(C)[C@@H](CC(=O)O[C@H]4c4ccoc4)[C@]34O[C@H]24)[C@@H]([C@@H](O)C(=O)OC)C1(C)C (some centres undefined) | 7.2 | > 200 | > 27.7
2 | C/C=C(\C)C(=O)O[C@@H]1[C@H]2C=C3[C@@H]4CC(=O)O[C@@H](c5ccoc5)[C@]4(C)CC[C@@H]3[C@@](C)(C2=O)[C@@H]([C@@H](OC(C)=O)C(=O)OC)C1(C)C | 6.3 | 83 | 13.2
3 | CC1(C)C(=O)C=C[C@]2(C)[C@H]3CC[C@@]4(C)[C@H](c5ccoc5)OC(=O)[C@H]5O[C@]54[C@]3(C)[C@H](O)C[C@@H]12 [DEACETYLGEDUNIN] | 12.5 | 105 | 8.4
4 | C=C1[C@@H]2CC[C@@]3(C)[C@H](c4ccoc4)OC(=O)C[C@]13O[C@H]1CC(=O)C(C)(C)[C@H](CC(=O)OC)[C@]12C [METHYLANGOLENSATE] | 4.3 | 116 | 27
5 | NC(=O)c1ncn([C@@H]2O[C@H](CO)[C@@H](O)[C@H]2O)n1 [RIBAVIRIN] | 12.6 | – | 4.47
